Starred links: 1 amine or outer side, 2 acyl side, 3 side chain; linkers in the order of their positions; H or OH if unused. Positions of bridges follow the written chain, without caps; N, C: chain ends. Non-standard residues stand in square brackets, D forms with d. Residues, ends and D or L forms follow the SMILES beside them. X1 = NC(=O)CC[C@@H](C(=O)[*:2])[C@H](CC(N)=O)N[*:1]; NMeN = CN[C@@H](CC(N)=O)C(=O)O
Tests used:
[1] = target: Glutamate [NMDA] receptor; test: The compound was tested for the inhibitory activity against N-methyl-D-aspartate glutamate receptor from mid-frontal region of human brain by measuring spermine-enhanced [3H]- MK-801 binding
Procedure, shortened: (§1)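 Crude synaptosomal membranes from the named human brain region, frozen at -70°C, then washed in water and in 5 mM Tris-HCl pH 7.4. Duplicate tubes at room temperature held membranes (about 0.25 mg/mL protein), 30 μM spermine, 2 nM [3H]MK-801 and peptide at 10^-9–10^-4 M, without added Ca2+ or with 1.5 mM CaCl2. Nonspecific binding was taken with 3 μM unlabeled MK-801. After 45 min, samples were filtered onto GF/B and counted by scintillation.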

[2] = target: Glutamate [NMDA] receptor; test: The compound was tested for the inhibitory activity against N-methyl-D-aspartate glutamate receptor from sensorimotor gyri region of human brain by measuring spermine-enhanced [3H]- MK-801 binding; procedure, shortened: as §1
[3] = target: Glutamate [NMDA] receptor; test: The compound was tested for the inhibitory activity against N-methyl-D-aspartate glutamate receptor from superior temporal region of human brain by measuring spermine-enhanced [3H]- MK-801 binding; procedure, shortened: as §1

Q: How did the IC50 [1] turn out when `CC[C@@H](C)[C@H](NC(=O)[C@H](CC(C)C)NC(=O)[C@@H]1CCC(=O)NCCCC[C@H](NC(=O)[C@H](CCC(N)=O)NC(=O)[C@H](CC(C)C)NC(=O)[C@H](CCC(=O)O)NC(=O)[C@H](CCC(=O)O)NC(=O)[C@H](CCC(=O)O)NC(=O)CN)C(=O)N[C@@H](CC(N)=O)C(=O)N[C@H](CCC(N)=O)C(=O)N1)C(=O)N[C@@H](CCCN=C(N)N)C(=O)N[C@@H](CCC(=O)O)C(=O)N[C@@H](CCCCN)C(=O)N[C@@H](CO)C(=O)N[C@@H](CC(N)=O)C(N)=O` was run?
A: 8.48 µM

Q: How did the IC50 [1] turn out when `CC[C@@H](C)[C@H](NC(=O)[C@H](CC(C)C)NC(=O)[C@H](CCC(=O)O)[C@H](CCC(N)=O)NC(=O)[C@H](CC(N)=O)NC(=O)[C@H](CCC(=O)O)NC(=O)[C@H](CCC(N)=O)NC(=O)[C@H](CC(C)C)NC(=O)[C@H](CCC(=O)O)NC(=O)[C@H](CCC(=O)O)NC(=O)[C@H](CCC(=O)O)NC(=O)CN)C(=O)N[C@@H](CCCN=C(N)N)C(=O)N[C@@H](CCC(=O)O)C(=O)N[C@@H](CCCCN)C(=O)N[C@@H](CO)C(=O)N[C@@H](CC(N)=O)C(N)=O` was run?
A: 0.069 µM

Q: And the IC50 [2]?
A: 0.059 µM

Q: And the IC50 [3]?
A: 0.021 µM

Q: For `CC[C@H](C)[C@H](NC(=O)[C@H](CC(C)C)NC(=O)[C@H](CCC(=O)O)NC(=O)[C@H](CCC(N)=O)NC(=O)[C@H](CC(N)=O)NC(=O)[C@H](C)NC(=O)[C@H](CCC(N)=O)NC(=O)[C@H](CC(C)C)NC(=O)[C@H](CCC(=O)O)NC(=O)[C@H](CCC(=O)O)NC(=O)[C@H](CCC(=O)O)NC(=O)CN)C(=O)N[C@@H](CCCN=C(N)N)C(=O)N[C@@H](CCC(=O)O)C(=O)N[C@@H](CCCCN)C(=O)N[C@@H](CO)C(=O)N[C@@H](CC(N)=O)C(N)=O`, which IC50 [1] is on record?
A: 3.36 µM

Q: And the IC50 [2]?
A: 0.766 µM

Q: What about the IC50 [3] of the same compound?
A: 1.68 µM

Q: `CC[C@H](C)[C@H](NC(=O)[C@H](CC(C)C)NC(=O)[C@H](CCC(=O)O)NC(=O)[C@H](CCC(N)=O)NC(=O)[C@H](CC(N)=O)NC(=O)[C@H](CCCCN)NC(=O)[C@H](CCC(N)=O)NC(=O)[C@H](CC(C)C)NC(=O)[C@H](CCC(=O)O)NC(=O)[C@H](CCC(=O)O)NC(=O)[C@H](CCC(=O)O)NC(=O)CN)C(=O)N[C@@H](CCCN=C(N)N)C(=O)N[C@@H](CCC(=O)O)C(=O)N[C@@H](CCCCN)C(=O)N[C@@H](CO)C(=O)N[C@@H](CC(N)=O)C(N)=O` was tested. Which IC50 [1] did it give?
A: 11 µM

Q: Which IC50 [1] does the source give for `CC[C@H](C)[C@@H]1NC(=O)[C@H](CC(C)C)NC(=O)[C@@H](NC(=O)[C@H](CCC(N)=O)[C@H](CC(N)=O)NC(=O)[C@H](C)NC(=O)[C@H](CCC(N)=O)NC(=O)[C@H](CC(C)C)NC(=O)[C@H](CCC(=O)O)NC(=O)[C@H](CCC(=O)O)NC(=O)[C@H](CCC(=O)O)NC(=O)CN)CCC(=O)NCCCC[C@@H](C(=O)N[C@@H](CCC(=O)O)C(=O)N[C@@H](CCCCN)C(=O)N[C@@H](CO)C(=O)N[C@@H](CC(N)=O)C(N)=O)NC1=O` (H-GEEELQA[X1]ELIKEKSN-NH2; lactam 9-12) here?
A: > 20 µM

Q: Which IC50 [1] does the source give for `CSCC[C@H](NC(=O)[C@H](CCCCN)NC(=O)[C@H](CCC(N)=O)NC(=O)[C@H](Cc1ccc(O)cc1)NC(=O)[C@H](CCC(=O)O)NC(=O)[C@H](CCC(=O)O)NC(=O)[C@H](CCC(=O)O)NC(=O)CN)C(=O)N[C@@H](CC(C)C)C(=O)N[C@@H](CCC(=O)O)C(=O)N(C)[C@@H](CC(N)=O)C(=O)N[C@@H](CC(C)C)C(=O)N[C@@H](CCCN=C(N)N)C(=O)N[C@@H](CCC(=O)O)C(=O)N[C@@H](C)C(=O)N[C@@H](CCC(=O)O)C(=O)N[C@H](C(=O)N[C@@H](CCCCN)C(=O)N[C@@H](CCCCN)C(=O)N[C@@H](CC(N)=O)C(=O)N[C@@H](C)C(N)=O)C(C)C` (H-GEEEYQKMLE[NMeN]LREAEVKKNA-NH2) here?
A: 0.125 µM

Q: How did the IC50 [1] turn out when H-GEEELQEDQELIREKSD-NH2 was run?
A: 0.02 µM

Q: What about the IC50 [2] of the same compound?
A: 0.018 µM

Q: What about the IC50 [3] of the same compound?
A: 0.009 µM

Q: What does the source list for H-GEEELQEN-NH2?
A: IC50 [1]: 0.094 µM; IC50 [2]: 0.058 µM; IC50 [3]: 0.023 µM

Q: H-GEEEYQANQELIREKSN-NH2 was tested. Which IC50 [1] did it give?
A: 0.546 µM

Q: What about the IC50 [2] of the same compound?
A: 0.475 µM

Q: And the IC50 [3]?
A: 0.57 µM

Q: How did the IC50 [1] turn out when H-GEEEYQKNQELIREKSN-NH2 was run?
A: 0.099 µM

Q: And the IC50 [2]?
A: 0.047 µM

Q: And the IC50 [3]?
A: 0.056 µM

— ChEMBL document CHEMBL1132567, “Structure-activity studies of conantokins as human N-methyl-D-aspartate receptor modulators” (J Med Chem, 1999)
